CSN inh – inhibitors of human CSN-mediated cullin deneddylation | hit rate 0.38% among 360,000 | inhibition, % at 12.5 µM | AID 651999 | Purified CSN, SCF-Nedd8-OG deneddylation, fluorescence polarization | Q92905;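 active = pattern-corrected inhibition above about 35%, with an unprinted fluorescence ratio check between 0.5 and 1.5, limit read from the data, passing the limit was not always enough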;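 note: 0% = enzyme with substrate and 100% = substrate without enzyme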
Target sequence (Q92905 whole entry, looked up, one chain of several): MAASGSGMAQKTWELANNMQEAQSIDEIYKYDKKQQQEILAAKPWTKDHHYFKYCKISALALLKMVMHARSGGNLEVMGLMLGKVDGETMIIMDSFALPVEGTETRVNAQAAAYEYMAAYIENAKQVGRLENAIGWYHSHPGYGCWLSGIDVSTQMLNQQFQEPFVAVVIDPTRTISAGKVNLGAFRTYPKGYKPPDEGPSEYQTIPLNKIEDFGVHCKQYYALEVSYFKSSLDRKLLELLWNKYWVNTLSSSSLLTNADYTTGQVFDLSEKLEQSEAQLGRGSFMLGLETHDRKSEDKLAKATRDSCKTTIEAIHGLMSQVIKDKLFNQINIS
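Assay system: purified human Csn5 enzyme expressed in HEK293T cells; measure: % inhibition; also added: SCFSkp2-Nedd8OG substrate at 10 nM final; technique: fluorescence polarization; times: reaction 90 min, room temperature; medium: Tris buffer pH 7.5, NaCl, DTT, Tween-20, trehalose, ovalbumin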
Scp1 inh – blocks human Scp-1 phosphatase activity. Q9GZU7. Recombinant Scp1, phosphopeptide, malachite green phosphate absorbance. inhibition, % at 20 µM. hit rate 0.88% among 340,000. AID 493091;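 active = inhibition above about 50% at 20 µM, limit read from the data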;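 note: plate controls were DMSO wells with enzyme for no effect and wells lacking enzyme for full effect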
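Test system – truncated SCP-1 phosphatase (76-261aa) · Reagent – Phosphorylated 17-residue peptide substrate · Incubation – 45 min room-temperature reaction, 5 min colour, 30 min stabiliser · Detection – colorimetric phosphate reagent with accelerator and stabiliser, absorbance at 630 nm · Measure – % inhibition at 20 µM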
DNMT1 block – DNMT1 (human) enzyme inhibition. P26358. DNMT1 molecular beacon, Hinp1I cleavage, fluorescence. inhibition (reported as % activation of signal), % at 10 µM. hit rate 0.83% among 360,000; in the data active = inhibition above about 50%
SUMO1 PPI mod – modulators of human SUMO1-mediated protein-protein interactions; P63165; SUMO1 binding to a labelled peptide, TR-FRET, 1 h; inhibition, % at 20 µM; hit rate 0.33% among 360,000; AID 602429; in the data active = inhibition above about 37%
LMPTP inh – blocks human LMPTP phosphatase; P24666; hit rate 0.22% among 360,000; recombinant LMPTP-A, OMFP fluorogenic substrate, fluorescence intensity; inhibition, % at 20 µM;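 active = compounds that cut the enzyme signal by at least half of the control window in the single-dose screen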;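 note: plate controls were DMSO wells with enzyme plus substrate for no effect and substrate without enzyme for full effect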
Target sequence (P24666 whole entry, looked up): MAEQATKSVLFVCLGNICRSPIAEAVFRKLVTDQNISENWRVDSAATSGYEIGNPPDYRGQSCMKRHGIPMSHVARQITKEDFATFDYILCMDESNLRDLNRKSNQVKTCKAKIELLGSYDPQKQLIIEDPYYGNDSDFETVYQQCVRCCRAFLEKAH
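Assay system: LMPTP-A, protein tyrosine phosphatase of low molecular weight / Medium: pH 6.0 Bis-Tris buffer with DTT and Triton X-100 / Schedule: 50 min enzyme reaction at room temperature, protected from light / Measured by: endpoint fluorescence intensity from OMFP dephosphorylation / Read-out basis: % inhibition relative to no-enzyme and uninhibited control wells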
STEP inh – inhibitors of human striatal-enriched phosphatase STEP | inhibition, % at 20 µM | AID 588621 | recombinant STEP, OMFP fluorogenic substrate, fluorescence | hit rate 0.25% among 360,000 | P54829;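 active = inhibition at 20 µM, scaled per plate between control wells, above about 37%, limit read from the data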;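 note: 0% = DMSO with enzyme and substrate and 100% = substrate only without enzyme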
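System: STEP phosphatase, cell-free reaction; Buffer or medium: Bis-Tris pH 6.0 buffer with DTT, detergent; Incubation: 20 min at room temperature, dark; Measured by: fluorescence, 480/540 nm.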
* = called active by the depositor; . = not tested or not shown. This is a sample that favours compounds with a hit; in the whole collection about 2% have one here.

SMILES	CSN inh	Scp1 inh	DNMT1 block	SUMO1 PPI mod	LMPTP inh	STEP inh
COC(=O)c1c(C)[nH]c(O)c1C=Nc1ccc(C(C)C)cc1	53.2*	-4.3	-3.6	-21.5	0.1	6.6
Cc1ccc(C)c(NC(=S)NC23CN4CN(CN(C4)C2)C3)c1	9.9	-12.7	-0.5	-0.1	-3.2	1.6
CC(/C=C1\SC(=S)N(CCC(=O)Nc2ccccc2O)C1=O)=C\c1ccccc1	35.7*	-12.6	-2.8	-0.4	2.5	-1.8
CC(CC(=O)Nc1ccc2c(c1)c(=O)n(C)n2-c1ccccc1F)c1ccccc1 (stereo not drawn)	-0.1	.	-0.5	-0.2	1.7	0.4
COc1ccc(CNC(=O)N2CCN(c3ccccc3)CC2)cc1	4.8	-5.9	3.6	5.5	0.3	3.9
COc1ccc2c3c([nH]c2c1)C(C)N(C(C)=O)CC3 (stereo not drawn)	1.5	-11.0	0.4	0.1	0.9	-1.5
Cc1nc(NC(=O)/C=C/c2ccco2)sc1C	-3.0	31.2	24.6	-7.5	0.7	1.3
CCn1c(SCC(=O)Nc2ccc3c(c2)c2ccccc2n3CC)nnc1-c1ccco1	30.2	74.0*	95.8*	25.6	15.2	0.2
Nc1c(C(=O)N/N=C/c2ccc(Cl)cc2)cnn1-c1ccccc1	118.5*	-3.8	8.6	7.1	11.1	-2.3
COc1ccc(/C=N/NC(=O)c2cc(O)c(O)c(O)c2)cc1Cn1cc([N+](=O)[O-])cn1	24.8	83.2*	21.6	8.4	62.0*	5.4
Cc1ccc(S(=O)(=O)/N=C2\C=C(Nc3cccc(C(=O)O)c3)C(=O)c3ccccc32)cc1	19.6	-7.1	59.9*	38.8	7.8	2.9
CCOC(=O)c1c(NC(=O)c2ccco2)n(C2CCCCC2)c2nc3ccccc3nc12	9.9	-2.6	39.3	39.7*	6.0	1.0
CCCCCCCCCCCCCCCC(O)C[N+](C)(C)CCO (stereo not drawn)	2.7	81.8*	0.6	-176.1	-3.5	3.6
C#CCN1C(=O)S/C(=C\c2cc3c(cc2OC)OCO3)C1=O	50.1*	-12.3	6.5	-1.6	1.0	-2.3
COc1cc(/C=C2\SC(N)=NC2=O)ccc1OCC(=O)Nc1ccc(C)cc1	8.4	6.1	53.6*	6.1	-0.4	-2.2
O=C(/C=C\c1ccccc1)NCC(=O)N/N=C/c1ccc(O)cc1O	-2.9	3.8	-0.6	-19.3	-0.9	2.3
CC1CC(=O)N(c2ccc(NCc3ccc(Cl)cc3)c([N+](=O)[O-])c2)C1=O (stereo not drawn)	39.3*	-9.7	1.5	-11.3	2.1	-1.7
CC(OC(=O)c1cccc(Cl)c1)C(=O)NC1CCCCC1C (stereo not drawn)	57.4*	-8.3	0.2	8.1	-0.2	0.6
C[C@H](CO)N1C[C@H](C)[C@@H](CN(C)C(=O)Nc2ccc3c(c2)OCO3)Oc2ccc(NC(=O)NC3CCCCC3)cc2C1=O	-1.2	-0.2	9.2	0.2	0.8	-1.4
CCN(C(=O)COC(=O)c1ccccc1Cc1ccccc1)c1c(N)n(Cc2ccccc2)c(=O)[nH]c1=O	-4.3	-3.4	-0.9	1.8	-0.9	-2.0
CCCCCC(=O)Nc1cc(S(=O)(=O)N2CCCCC2)ccc1N1CCCCC1	-6.1	-0.7	-2.2	-0.7	6.5	6.4
O=C(Nc1ccc(N2CCN(C(=O)c3ccco3)CC2)cc1)c1ccc([N+](=O)[O-])cc1Cl	4.2	-4.7	-1.6	-31.1	2.5	-2.1
COc1cc2c(cc1/C=C1/NC(=O)N(CC(=O)Nc3ccccc3)C1=O)OCO2	-3.9	3.1	7.4	-6.1	0.4	1.2
COc1ccc(N2CCN(C(=O)c3cccc(Br)c3)CC2)c([N+](=O)[O-])c1	5.1	-21.5	-10.8	-18.2	2.8	0.8
CCCc1c(C(=O)N/N=C/c2cccs2)nnn1-c1nonc1N	-1.1	29.9	19.9	8.9	7.3	1.4
O=C(Cc1ccccc1)Nc1ccc(N2CCOCC2)cc1	-3.9	1.7	-4.3	-1.1	-1.4	-3.2
Oc1ccc(/C=N/Nc2ccnc3cc(Cl)ccc23)cc1O	2.7	-7.4	4.2	54.9*	48.2	2.0
Cc1sc2nc(SCC(=O)NCCCO)n(-c3ccccc3)c(=O)c2c1C	-0.9	-2.2	0.7	2.1	-2.3	-1.4
COc1ccc(CNC(=O)Cn2ccc(NC(=O)OCc3ccccc3)nc2=O)cc1	3.5	10.3	2.4	2.7	-0.9	0.4

Assay outcomes as filed in PubChem.
